pEC50: −log10 of the molar value. Active and inactive are the calls of the source. No cut-off for these calls is given here.
What was measured:
[1] = molecular target: Ubiquitin carboxyl-terminal hydrolase 7 (Homo sapiens) (UniProt Q93009); assay: Inhibition of USP7 in HEK293T cell lysates at 25 uM using HA-tagged vinyl-sulfone as substrate preincubated for 19 to 60 mins followed by substrate addition and measured after 19 to 25 mins by Western blot analysis; format: subcellular; conditions: Lysate
Sequence of Ubiquitin carboxyl-terminal hydrolase 7 (Homo sapiens) (Q93009 whole entry, looked up): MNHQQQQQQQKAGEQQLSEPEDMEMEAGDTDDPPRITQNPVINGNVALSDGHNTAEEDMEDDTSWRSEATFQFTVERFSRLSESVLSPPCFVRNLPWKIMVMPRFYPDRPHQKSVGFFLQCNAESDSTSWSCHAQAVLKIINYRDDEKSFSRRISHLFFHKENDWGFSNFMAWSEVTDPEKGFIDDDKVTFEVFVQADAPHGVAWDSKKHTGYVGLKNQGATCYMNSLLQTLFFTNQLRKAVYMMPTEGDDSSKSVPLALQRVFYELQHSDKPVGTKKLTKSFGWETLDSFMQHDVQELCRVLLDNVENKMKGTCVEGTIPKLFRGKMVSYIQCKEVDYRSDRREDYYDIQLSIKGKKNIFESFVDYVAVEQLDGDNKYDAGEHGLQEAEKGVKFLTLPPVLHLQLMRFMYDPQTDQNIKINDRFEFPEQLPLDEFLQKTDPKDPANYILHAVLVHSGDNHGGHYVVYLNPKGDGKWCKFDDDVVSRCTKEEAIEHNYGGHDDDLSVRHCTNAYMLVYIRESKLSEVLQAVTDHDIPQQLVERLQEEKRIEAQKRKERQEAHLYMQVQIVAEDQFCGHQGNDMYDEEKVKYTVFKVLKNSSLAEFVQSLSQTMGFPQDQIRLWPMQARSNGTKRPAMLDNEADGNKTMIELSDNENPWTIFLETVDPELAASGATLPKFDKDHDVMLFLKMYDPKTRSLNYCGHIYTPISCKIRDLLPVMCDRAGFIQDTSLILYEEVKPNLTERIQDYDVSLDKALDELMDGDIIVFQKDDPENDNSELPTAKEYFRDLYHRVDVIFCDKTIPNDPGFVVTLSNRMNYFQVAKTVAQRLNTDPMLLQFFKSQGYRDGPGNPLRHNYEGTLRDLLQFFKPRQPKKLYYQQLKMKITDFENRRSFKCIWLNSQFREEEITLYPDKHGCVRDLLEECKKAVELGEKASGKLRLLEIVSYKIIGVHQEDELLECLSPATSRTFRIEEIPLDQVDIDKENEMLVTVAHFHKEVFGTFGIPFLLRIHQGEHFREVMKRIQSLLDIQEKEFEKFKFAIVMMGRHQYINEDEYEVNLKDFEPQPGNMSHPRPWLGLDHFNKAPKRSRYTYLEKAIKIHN

[2] = molecular target: Ubiquitin carboxyl-terminal hydrolase isozyme L1 (Homo sapiens) (UniProt P09936); assay: Inhibition of UCHL1 in HEK293T cell lysates at 25 uM using HA-tagged vinyl-sulfone as substrate measured after 2 to 30 mins by Western blot analysis; format: subcellular; conditions: Lysate
Sequence of Ubiquitin carboxyl-terminal hydrolase isozyme L1 (Homo sapiens) (P09936 whole entry, looked up): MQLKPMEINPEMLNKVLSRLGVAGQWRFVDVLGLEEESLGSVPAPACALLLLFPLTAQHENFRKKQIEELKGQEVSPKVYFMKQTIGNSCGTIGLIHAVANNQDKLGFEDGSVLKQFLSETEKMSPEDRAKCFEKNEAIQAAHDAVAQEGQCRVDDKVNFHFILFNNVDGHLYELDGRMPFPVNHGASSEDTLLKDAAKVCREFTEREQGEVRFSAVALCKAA
How it was run: (§1)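 HEK 293T lysate (1.5 mg/ml) given compound (25 μM) or DMSO at the same time as HA-Ub-VS (1.5 μM). Aliquots withdrawn over time were run on SDS-PAGE and immunoblotted for HA.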

[3] = molecular target: Ubiquitin carboxyl-terminal hydrolase 9X (Homo sapiens) (UniProt Q93008); assay: Inhibition of recombinant His6-tagged USP9x catalytic domain (unknown origin) using Ub-AMC as substrate by fluorescence assay; conditions: TDE = time-dependent effect
Sequence of Ubiquitin carboxyl-terminal hydrolase 9X (Homo sapiens) (Q93008 whole entry, the tested form may be a part): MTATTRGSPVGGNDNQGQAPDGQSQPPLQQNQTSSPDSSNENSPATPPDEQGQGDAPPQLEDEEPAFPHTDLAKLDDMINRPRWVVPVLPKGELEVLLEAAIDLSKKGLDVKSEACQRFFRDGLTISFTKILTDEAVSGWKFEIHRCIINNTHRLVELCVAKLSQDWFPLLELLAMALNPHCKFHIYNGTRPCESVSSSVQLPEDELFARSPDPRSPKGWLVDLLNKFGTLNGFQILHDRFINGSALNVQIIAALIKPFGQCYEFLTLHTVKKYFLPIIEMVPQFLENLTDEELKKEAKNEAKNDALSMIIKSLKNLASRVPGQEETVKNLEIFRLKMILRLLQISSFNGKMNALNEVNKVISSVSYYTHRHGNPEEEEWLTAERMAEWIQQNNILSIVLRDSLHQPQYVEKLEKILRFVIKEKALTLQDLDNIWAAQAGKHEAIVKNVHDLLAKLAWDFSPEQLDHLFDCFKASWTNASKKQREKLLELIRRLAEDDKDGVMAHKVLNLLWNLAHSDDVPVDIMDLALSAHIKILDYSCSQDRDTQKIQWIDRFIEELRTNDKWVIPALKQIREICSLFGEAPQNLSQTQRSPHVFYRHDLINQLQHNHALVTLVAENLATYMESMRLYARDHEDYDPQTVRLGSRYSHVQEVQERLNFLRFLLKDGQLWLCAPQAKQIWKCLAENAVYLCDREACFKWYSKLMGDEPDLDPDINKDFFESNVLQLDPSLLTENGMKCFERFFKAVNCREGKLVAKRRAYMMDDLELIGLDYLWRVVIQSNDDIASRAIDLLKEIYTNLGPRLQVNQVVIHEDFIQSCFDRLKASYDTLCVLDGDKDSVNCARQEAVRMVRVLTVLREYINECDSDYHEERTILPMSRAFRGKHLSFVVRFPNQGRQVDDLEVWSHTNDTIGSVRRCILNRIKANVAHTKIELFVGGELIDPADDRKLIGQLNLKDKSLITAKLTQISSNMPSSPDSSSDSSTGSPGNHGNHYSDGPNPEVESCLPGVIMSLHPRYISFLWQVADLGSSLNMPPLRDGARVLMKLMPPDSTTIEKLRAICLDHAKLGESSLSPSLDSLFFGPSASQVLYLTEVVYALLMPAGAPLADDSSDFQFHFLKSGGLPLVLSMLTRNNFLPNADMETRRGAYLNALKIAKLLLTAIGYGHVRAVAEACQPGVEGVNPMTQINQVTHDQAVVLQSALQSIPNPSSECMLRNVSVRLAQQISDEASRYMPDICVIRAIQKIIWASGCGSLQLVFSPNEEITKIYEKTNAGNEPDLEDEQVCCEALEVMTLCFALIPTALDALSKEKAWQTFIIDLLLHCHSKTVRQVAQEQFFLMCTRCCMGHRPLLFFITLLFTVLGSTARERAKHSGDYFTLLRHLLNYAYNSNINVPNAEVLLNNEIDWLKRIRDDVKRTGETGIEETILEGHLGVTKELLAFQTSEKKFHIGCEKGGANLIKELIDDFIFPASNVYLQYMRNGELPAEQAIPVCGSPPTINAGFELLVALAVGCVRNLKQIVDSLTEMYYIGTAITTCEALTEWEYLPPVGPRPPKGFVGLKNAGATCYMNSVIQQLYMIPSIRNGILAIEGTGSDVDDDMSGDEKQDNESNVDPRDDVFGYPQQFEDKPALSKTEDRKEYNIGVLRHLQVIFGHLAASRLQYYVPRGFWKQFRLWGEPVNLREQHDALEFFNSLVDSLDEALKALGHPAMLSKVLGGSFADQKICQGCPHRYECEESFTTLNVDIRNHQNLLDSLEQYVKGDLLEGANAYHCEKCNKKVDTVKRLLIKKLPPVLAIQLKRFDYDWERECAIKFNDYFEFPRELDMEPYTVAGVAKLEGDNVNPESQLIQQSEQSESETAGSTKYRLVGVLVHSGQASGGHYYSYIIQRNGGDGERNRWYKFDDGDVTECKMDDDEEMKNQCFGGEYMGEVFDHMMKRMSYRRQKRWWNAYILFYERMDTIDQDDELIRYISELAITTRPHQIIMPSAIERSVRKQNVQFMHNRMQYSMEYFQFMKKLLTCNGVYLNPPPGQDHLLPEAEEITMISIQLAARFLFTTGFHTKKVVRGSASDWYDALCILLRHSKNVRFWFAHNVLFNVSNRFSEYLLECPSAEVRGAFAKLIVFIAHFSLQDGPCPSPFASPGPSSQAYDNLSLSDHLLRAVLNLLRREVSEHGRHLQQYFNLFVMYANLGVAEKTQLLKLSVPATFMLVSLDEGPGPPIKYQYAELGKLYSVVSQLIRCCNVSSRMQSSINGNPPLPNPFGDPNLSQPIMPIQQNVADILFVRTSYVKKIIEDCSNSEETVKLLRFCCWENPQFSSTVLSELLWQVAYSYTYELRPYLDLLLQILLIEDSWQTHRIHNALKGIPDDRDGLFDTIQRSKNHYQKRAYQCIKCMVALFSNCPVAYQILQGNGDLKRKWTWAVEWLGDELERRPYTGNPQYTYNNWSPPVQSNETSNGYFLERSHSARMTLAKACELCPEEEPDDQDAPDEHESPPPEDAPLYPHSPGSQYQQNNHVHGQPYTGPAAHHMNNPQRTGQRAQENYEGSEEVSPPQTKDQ

[4] = molecular target: Ubiquitin carboxyl-terminal hydrolase 7 (Homo sapiens) (UniProt Q93009); assay: Inhibition of USP7 in human MCF7 cells assessed as accumulation of K48-Ub protein at 50 uM after 4 hrs by Western blot analysis; format: cell-based
How it was run: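 MCF7 cells exposed to 50 μM compound for 4 h. K48-linked ubiquitin chains were detected by immunoblot.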

[5] = molecular target: Ubiquitin carboxyl-terminal hydrolase isozyme L1 (Homo sapiens) (UniProt P09936); assay: Inhibition of UCHL1 in HEK293T cell lysates assessed as enzyme recovery at 250 uM using HA-tagged vinyl-sulfone as substrate […] followed by 10-fold dilution and subsequent substrate addition measured within 15 mins by Western blot analysis; format: subcellular; conditions: Lysate
[6] = system: MCF7; assay: Cytotoxicity against human MCF7 cells assessed as decrease in cell viability treated every 24 hrs measured after 72 hrs by alamar blue assay; format: functional, cell-based
How it was run: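 MCF7 or B16/F10 cells dosed with compound every 24 h. Viable cells were quantified with Alamar Blue after 72 h.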

[7] = molecular target: T1, Ubiquitin carboxyl-terminal hydrolase isozyme L3 (Homo sapiens) (UniProt P15374); assay: Inhibition of UCHL3 in HEK293T cell lysates assessed as enzyme recovery at 250 uM using HA-tagged vinyl-sulfone as substrate […] followed by 10-fold dilution and subsequent substrate addition measured within 15 mins by Western blot analysis; format: subcellular; conditions: Lysate
T1 sequence (whole entry): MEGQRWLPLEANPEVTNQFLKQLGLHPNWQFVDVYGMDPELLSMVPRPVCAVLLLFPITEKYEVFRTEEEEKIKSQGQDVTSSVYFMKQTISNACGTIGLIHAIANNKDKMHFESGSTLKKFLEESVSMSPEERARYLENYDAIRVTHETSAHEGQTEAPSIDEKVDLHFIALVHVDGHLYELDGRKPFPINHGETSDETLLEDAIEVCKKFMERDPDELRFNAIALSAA

[8] = molecular target: Ubiquitin carboxyl-terminal hydrolase 7 (Homo sapiens) (UniProt Q93009); assay: Inhibition of USP7 in HEK293T cell lysates at 25 uM using HA-tagged vinyl-sulfone as substrate measured after 2 to 30 mins by Western blot analysis; format: subcellular; conditions: Lysate; how it was run: as §1
[9] = molecular target: chymotrypsin (Homo sapiens, UniProt P17538+P40313+Q6GPI1+Q99895); assay: (§2) Substrate activity at chymotrypsin (unknown origin) by Michaelis-Menten plot analysis; format: ADME, protein assay; conditions: chymotrypsin (isolated enzyme, unknown origin)
How it was run: (§3)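 Diarylcarbonate hydrolysis by chymotrypsin or trypsin measured across substrate concentrations; velocity versus substrate concentration fit for Km and kcat.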

[10] = molecular target: Chymotrypsin (Homo sapiens, UniProt Q99895+P17538+P40313+Q6GPI1); assay: as §2; format: ADME, protein assay; how it was run: as §3
[11] = molecular target: Ubiquitin carboxyl-terminal hydrolase 9X (Homo sapiens) (UniProt Q93008); assay: Inhibition of USP9x in HEK293T cell lysates at 25 uM using HA-tagged vinyl-sulfone as substrate measured after 2 to 30 mins by Western blot analysis; format: subcellular; conditions: Lysate; how it was run: as §1
[12] = Inhibition of deubiquitinase in HEK293T cells assessed as stabilization of K48-linked HMW-Ub protein by Western blot analysis; format: cell-based, Homo sapiens
[13] = molecular target: Trypsin (Homo sapiens, UniProt P07477+P07478+P35030); assay: Substrate activity at trypsin (unknown origin) by Michaelis-Menten plot analysis; format: ADME, protein assay; how it was run: as §3
[14] = system: Ficin (Ficus carica); assay: Inhibition of fig ficin at 100 uM using Z-Arg-AMC as substrate preincubated for 30 mins followed by substrate addition by fluorescence assay
[15] = molecular target: T2, Ubiquitin carboxyl-terminal hydrolase 19 (Homo sapiens) (UniProt O94966); assay: Inhibition of USP19 in HEK293T cell lysates at 25 uM using HA-tagged vinyl-sulfone as substrate preincubated for 19 to 60 mins followed by substrate addition and measured after 19 to 25 mins by Western blot analysis; format: subcellular; conditions: Lysate
T2 sequence (whole entry): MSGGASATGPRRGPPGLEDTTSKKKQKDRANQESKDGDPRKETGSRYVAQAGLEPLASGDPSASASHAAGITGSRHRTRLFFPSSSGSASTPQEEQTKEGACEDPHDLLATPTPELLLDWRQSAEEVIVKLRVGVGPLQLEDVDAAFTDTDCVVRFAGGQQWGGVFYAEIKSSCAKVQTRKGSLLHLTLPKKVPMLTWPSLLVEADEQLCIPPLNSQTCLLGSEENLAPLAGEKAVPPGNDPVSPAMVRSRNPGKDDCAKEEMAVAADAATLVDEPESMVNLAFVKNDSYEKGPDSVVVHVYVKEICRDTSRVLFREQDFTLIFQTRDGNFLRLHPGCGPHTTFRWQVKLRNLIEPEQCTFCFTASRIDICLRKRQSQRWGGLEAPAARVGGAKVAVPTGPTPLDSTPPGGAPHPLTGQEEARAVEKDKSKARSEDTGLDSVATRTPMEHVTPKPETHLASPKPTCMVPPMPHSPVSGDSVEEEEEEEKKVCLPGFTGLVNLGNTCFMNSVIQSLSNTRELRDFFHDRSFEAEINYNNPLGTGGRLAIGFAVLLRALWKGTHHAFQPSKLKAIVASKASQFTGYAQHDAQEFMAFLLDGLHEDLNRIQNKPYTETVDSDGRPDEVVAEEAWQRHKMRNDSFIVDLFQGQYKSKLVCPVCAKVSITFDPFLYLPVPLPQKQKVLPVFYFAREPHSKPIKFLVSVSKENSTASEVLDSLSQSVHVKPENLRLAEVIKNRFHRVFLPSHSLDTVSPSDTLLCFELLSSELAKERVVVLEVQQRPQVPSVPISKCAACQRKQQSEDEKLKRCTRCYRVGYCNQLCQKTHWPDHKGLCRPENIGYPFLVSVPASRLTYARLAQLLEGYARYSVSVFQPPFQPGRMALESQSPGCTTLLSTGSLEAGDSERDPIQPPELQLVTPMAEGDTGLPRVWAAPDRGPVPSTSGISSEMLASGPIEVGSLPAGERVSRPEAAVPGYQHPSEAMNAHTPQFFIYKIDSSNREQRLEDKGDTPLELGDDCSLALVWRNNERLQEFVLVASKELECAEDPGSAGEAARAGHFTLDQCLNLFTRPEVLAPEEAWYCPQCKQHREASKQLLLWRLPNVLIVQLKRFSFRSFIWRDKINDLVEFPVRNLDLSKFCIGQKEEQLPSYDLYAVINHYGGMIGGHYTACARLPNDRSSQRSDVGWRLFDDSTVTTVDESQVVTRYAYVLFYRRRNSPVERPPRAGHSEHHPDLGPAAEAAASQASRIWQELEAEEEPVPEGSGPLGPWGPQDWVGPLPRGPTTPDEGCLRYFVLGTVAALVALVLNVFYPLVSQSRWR

inhibition [1]: Active
inhibition [2]: inactive
inhibition [3]: Tde
inhibition [4]: Active
inhibition [5]: Active
inhibition [7]: Active
inhibition [8]: inactive
Km [9]: 1 µM
Kcat [10]: 0.03 s⁻¹
inhibition [11]: inactive
pEC50 [12]: > 4.30
Kcat [13]: 0.02 s⁻¹
Km ([13]; trypsin (isolated enzyme, unknown origin)): 1 µM
inhibition [14]: inactive
inhibition [15]: Active
Structure (SMILES): NCc1ccc(OC(=O)Oc2ccc3ccccc3c2)cc1
Activity [6]: Active

— ChEMBL document CHEMBL4371052, “Diarylcarbonates are a new class of deubiquitinating enzyme inhibitor” (Bioorg Med Chem Lett, 2019)
